In brackets after ≈: the same amount, converted by molar mass. Several values for one entry are separate records, joined by “and”; a condition that tells them apart may be missing. Equal entries are not always repeated. Activity calls are given as the source filed them. The calls are words filed in the database; no cut-off is given here.
Key:
[1] = Tested for half life in male Sprague-Dawley rats dosed at 10 mg/kg orally; type: ADME, organism-based; set-up: dose 10 mg/kg, route oral; conditions: rat, in vivo, po
Method in brief: (§1)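 Single 10 mg/kg oral dose to male Sprague-Dawley rats or male Beagle dogs. Plasma Cpmax (µg/mL), Tmax (h), t1/2 (h) and bioavailability (%) derived from the plasma profile.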

Endothelin-1 receptor = target: T1, Endothelin-1 receptor (Rattus norvegicus, UniProt P26684); experiment: In vitro ability to antagonise the binding of [125I]ET1 to the rat aortic A10 cell membrane endothelin A receptor.; type: cell membranes
T1 sequence (P26684 whole entry): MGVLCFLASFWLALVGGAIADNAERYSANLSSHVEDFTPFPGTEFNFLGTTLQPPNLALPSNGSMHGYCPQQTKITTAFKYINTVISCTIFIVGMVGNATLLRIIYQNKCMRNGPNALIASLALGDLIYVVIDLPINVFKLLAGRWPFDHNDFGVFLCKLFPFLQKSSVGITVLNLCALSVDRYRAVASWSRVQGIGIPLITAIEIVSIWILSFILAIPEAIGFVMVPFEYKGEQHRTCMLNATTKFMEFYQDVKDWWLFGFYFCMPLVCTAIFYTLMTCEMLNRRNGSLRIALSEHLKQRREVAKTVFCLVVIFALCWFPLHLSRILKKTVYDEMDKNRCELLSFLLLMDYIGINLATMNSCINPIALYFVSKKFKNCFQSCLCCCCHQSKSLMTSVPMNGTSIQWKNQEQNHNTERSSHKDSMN

[2] = Tested for Tmax in male Sprague-Dawley rats dosed at 10 mg/kg orally; type: ADME, organism-based; set-up: dose 10 mg/kg, route oral; conditions: rat, in vivo, po; method in brief: as §1
Rattus norvegicus = species on record: Rattus norvegicus; experiment: Tested for inhibition of ET-1 induced contraction against isolated Rat aortic rings denuded of the endothelium.; type: functional, Aorta
Method in brief: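 Endothelium-denuded rat aortic rings contracted by ET-1. Tested compound at increasing concentrations, with ET-1 dose-response curves run in its presence. Antagonism expressed as pKb from the rightward shift of the ET-1 curve. Determinations in duplicate, with 95% confidence limits.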

[3] = Maximal plasma concentration in male Sprague-Dawley rats at 10 mg/kg oral dose; type: ADME, organism-based; set-up: dose 10 mg/kg, route oral; conditions: rat; method in brief: as §1
[4] = Oral bioavailability in rat (Sprague-Dawley) (male) (dose 10 mg/kg); type: ADME, organism-based; conditions: in vivo; method in brief: as §1
[5] = Measured solubility; type: ADME, organism-based, Rattus norvegicus
[6] = test system: Endothelin receptor type A (Rattus norvegicus); experiment: Activity against Endothelin A receptor in pithed rats after intravenous administration at 25 umol/kg
[7] = test system: Endothelin receptor type A (Rattus norvegicus); experiment: Inhibition of Endothelin A receptor in pithed rats 3 hour after oral administration at 75 umol/kg
[8] = test system: Endothelin receptor type A (Rattus norvegicus); experiment: Inhibition of Endothelin A receptor in pithed rats 1.5 hour after oral administration at 75 uM/kg
[9] = Tested for half life in male Beagle dogs dosed at 10 mg/kg orally; type: ADME, organism-based, Canis lupus familiaris; set-up: dose 10 mg/kg, route oral; conditions: dog, in vivo, po; method in brief: as §1
[10] = Tested for Tmax in male Beagle dogs dosed at 10 mg/kg orally; type: ADME, organism-based, Canis lupus familiaris; set-up: dose 10 mg/kg, route oral; conditions: dog, in vivo, po; method in brief: as §1
[11] = Maximal plasma concentration in male Beagle dogs at 10 mg/kg oral dose; type: ADME, organism-based, Canis lupus familiaris; set-up: dose 10 mg/kg, route oral; conditions: dog; method in brief: as §1
[12] = Tested for bioavailability in male Beagle dogs dosed at 10 mg/kg orally; type: ADME, organism-based, Canis lupus familiaris; conditions: dog, in vivo, po, read-out: Bioavailabiility; method in brief: as §1

N#Cc1ccc(OCc2ccsc2)cc1OC(C(=O)O)c1ccccc1Cl (centres undefined)
half-life [1]: 5 h
IC50 (Endothelin-1 receptor): 17 nM
Tmax [2]: 0.5 h
pKb (Rattus norvegicus): 7.76
Cmax [3]: 62000 ng/mL
bioavailability [4]: 129%
solubility [5]: 1190 µg/mL (≈ 2.98 mM)

N#Cc1ccc(OCc2ccc3c(c2)OCO3)cc1OC(C(=O)O)c1ccccc1 (centres undefined)
IC50 (Endothelin-1 receptor): 41 nM
Activity [6]: 7.6 µM/kg
pKb (Rattus norvegicus): 7.4

N#Cc1ccc(OCc2ccsc2)cc1OC(C(=O)O)c1ccccc1F (centres undefined)
IC50 (Endothelin-1 receptor): 22 nM

Cc1ccccc1C(Oc1cc(OCc2ccncc2)ccc1C#N)C(=O)O (centres undefined)
IC50 (Endothelin-1 receptor): 9 nM
pKb (Rattus norvegicus): 7.6

Cc1ccccc1C(Oc1cc(OCc2ccoc2)ccc1C#N)C(=O)O (centres undefined)
IC50 (Endothelin-1 receptor): 68 nM

N#Cc1ccc(OCc2ccsc2)cc1OC(C(=O)O)c1ccccc1C(F)(F)F (centres undefined)
IC50 (Endothelin-1 receptor): 53 nM

N#Cc1ccc(OCc2ccsc2)cc1OC(C(=O)O)c1cccc(Cl)c1 (centres undefined)
IC50 (Endothelin-1 receptor): 98 nM

Cc1ccccc1C(Oc1cc(OCc2ccnc(F)c2)ccc1C#N)C(=O)O (centres undefined)
IC50 (Endothelin-1 receptor): 23 nM

Cc1ccccc1[C@H](Oc1cc(OCc2ccncc2)ccc1C#N)C(=O)O
IC50 (Endothelin-1 receptor): 5 nM
pKb (Rattus norvegicus): 8.3

Cc1ccccc1C(Oc1cc(OCc2ccncc2)ccc1C#N)C(=O)[O-].[Na+] (centres undefined)
half-life [1]: 0.2 h
IC50 (Endothelin-1 receptor): 5 nM
Tmax [2]: 2 h
Cmax [3]: 290 ng/mL
bioavailability [4]: 9%

Cc1ccccc1[C@H](Oc1cc(OCc2ccc3c(c2)OCO3)ccc1C#N)C(=O)O
IC50 (Endothelin-1 receptor): 6 nM

Cc1ccccc1C(Oc1cc(OCc2ccc3ncoc3c2)ccc1C#N)C(=O)O (centres undefined)
IC50 (Endothelin-1 receptor): 6 nM
Activity [6]: 63 µM/kg
pKb (Rattus norvegicus): 7.8
Activity [7]: 3.1 µM/kg
Activity [8]: inactive

N#Cc1ccc(OCc2ccncc2)cc1OC(C(=O)O)c1ccccc1Cl (centres undefined)
IC50 (Endothelin-1 receptor): 6 nM
Activity [6]: 46.8 µM/kg
pKb (Rattus norvegicus): 7.7
Activity [7]: 1.7 µM/kg
Activity [8]: 2.7 µM/kg

N#Cc1ccc(OCc2ccnnc2)cc1OC(C(=O)O)c1ccccc1Cl (centres undefined)
IC50 (Endothelin-1 receptor): 44 nM

Cc1ccccc1C(Oc1cc(OCc2ccccc2)ccc1C#N)C(=O)O (centres undefined)
IC50 (Endothelin-1 receptor): 49 nM

Cc1ccccc1C(Oc1cc(OCc2ccc3ocnc3c2)ccc1C#N)C(=O)O (centres undefined)
IC50 (Endothelin-1 receptor): 75 nM

Cc1ccccc1C(Oc1cc(OCc2ccc3c(c2)OCCO3)ccc1C#N)C(=O)O (centres undefined)
IC50 (Endothelin-1 receptor): 1500 nM

N#Cc1ccc(OCc2ccsc2)cc1OC(C(=O)O)c1ccoc1 (centres undefined)
IC50 (Endothelin-1 receptor): 2850 nM

N#Cc1ccc(OCc2ccc3c(c2)OCO3)cc1OC(C(=O)O)c1ccccc1Cl (centres undefined)
half-life [1]: 6.3 h
IC50 (Endothelin-1 receptor): 14 nM
Tmax [2]: 1 h
Activity [6]: 13.8 µM/kg
pKb (Rattus norvegicus): 8
Activity [7]: 10 µM/kg
Activity [8]: 19 µM/kg
Cmax [3]: 22000 ng/mL
bioavailability [4]: 76%
solubility [5]: 1680 µg/mL (≈ 3.84 mM)

Cc1ccccc1C(Oc1cc(OCc2ccsc2)ccc1C#N)C(=O)O (centres undefined)
IC50 (Endothelin-1 receptor): 20 nM
pKb (Rattus norvegicus): 7.9

N#Cc1ccc(OCc2ccsc2)cc1OC(C(=O)O)c1ccccc1Br (centres undefined)
IC50 (Endothelin-1 receptor): 51 nM

N#Cc1ccc(OCc2ccsc2)cc1OC(C(=O)O)c1ccc(Cl)cc1 (centres undefined)
IC50 (Endothelin-1 receptor): 504 nM

COc1cc(COc2ccc(C#N)c(OC(C(=O)O)c3ccccc3C)c2)cc(OC)c1OC (centres undefined)
IC50 (Endothelin-1 receptor): > 3000 nM

Cc1ccccc1C(Oc1cc(OCc2ccc3c(c2)OCO3)ccc1C#N)C(=O)[O-].[Na+] (centres undefined)
half-life [1]: 2.8 h
IC50 (Endothelin-1 receptor): 7 nM
Tmax [2]: 1 h
half-life [9]: 7.4 h
pKb (Rattus norvegicus): 8.1
Tmax [10]: 0.5 h
Cmax [11]: 30100 ng/mL
bioavailability [12]: 89%
Cmax [3]: 5900 ng/mL
bioavailability [4]: 84%
solubility [5]: > 20000 µg/mL

Cc1ccccc1C(Oc1cc(OCc2ccsn2)ccc1C#N)C(=O)O (centres undefined)
IC50 (Endothelin-1 receptor): 220 nM

Cc1ccccc1C(Oc1cc(OCc2ccc3c(c2)OCO3)ccc1C#N)C(=O)O (centres undefined) [listing 1 of 2 here]
IC50 (Endothelin-1 receptor): 12 nM
pKb (Rattus norvegicus): 7.9

Cc1ccccc1C(Oc1cc(OCc2ccc3c(c2)OCO3)ccc1C#N)C(=O)O (centres undefined) [listing 2 of 2 here]
Activity [6]: 23 µM/kg and 45 µM/kg
Activity [8]: 26 µM/kg and 34 µM/kg

COc1ccccc1C(Oc1cc(OCc2ccsc2)ccc1C#N)C(=O)O (centres undefined)
IC50 (Endothelin-1 receptor): 529 nM

Cc1ccccc1C(Oc1cc(OCc2cncs2)ccc1C#N)C(=O)O (centres undefined)
IC50 (Endothelin-1 receptor): 30 nM

Cc1ccccc1C(Oc1cc(OCc2ccccn2)ccc1C#N)C(=O)O (centres undefined)
IC50 (Endothelin-1 receptor): > 3000 nM

N#Cc1ccc(OCc2ccsc2)cc1OC(C(=O)O)c1ccccc1 (centres undefined)
IC50 (Endothelin-1 receptor): 70 nM
pKb (Rattus norvegicus): 7.24

N#Cc1ccc(OCc2ccncc2)cc1OC(C(=O)O)c1ccsc1 (centres undefined)
IC50 (Endothelin-1 receptor): 630 nM

Cc1ccccc1C(Oc1cc(OCc2cccnc2)ccc1C#N)C(=O)O (centres undefined)
IC50 (Endothelin-1 receptor): 30 nM

Cc1ccccc1C(Oc1cc(OCc2c(C)cccc2C)ccc1C#N)C(=O)O (centres undefined)
IC50 (Endothelin-1 receptor): 857 nM

N#Cc1ccc(OCc2ccc3ncoc3c2)cc1OC(C(=O)O)c1ccccc1Cl (centres undefined)
IC50 (Endothelin-1 receptor): 9 nM
pKb (Rattus norvegicus): 7.5

N#Cc1ccc(OCc2ccc3c(c2)OCO3)cc1OC(C(=O)O)c1ccccc1C(F)(F)F (centres undefined)
IC50 (Endothelin-1 receptor): 16 nM
Activity [6]: 9 µM/kg
pKb (Rattus norvegicus): 7.4
